Screening data deposited in PubChem BioAssay by The Scripps Research Institute Molecular Screening Center.
An excerpt weighted towards active compounds, which were near 1.9% of everything screened.
M5 ag = agonists of human muscarinic M5 receptor (CHRM5); CHO-K1 hM5 cells, Fluo-8 calcium fluorescence; 0% DMSO wells, 100% maximal acetylcholine response; activation, % at 3 µM; actives 0.19% (n = 360,000); AID 624037;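 active = activation above the run's mean over test compounds plus 3 SD, cut at about 23% in these data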;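 note: signal is peak over basal fluorescence ratio across the kinetic read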
Target sequence (P08912 whole entry, looked up): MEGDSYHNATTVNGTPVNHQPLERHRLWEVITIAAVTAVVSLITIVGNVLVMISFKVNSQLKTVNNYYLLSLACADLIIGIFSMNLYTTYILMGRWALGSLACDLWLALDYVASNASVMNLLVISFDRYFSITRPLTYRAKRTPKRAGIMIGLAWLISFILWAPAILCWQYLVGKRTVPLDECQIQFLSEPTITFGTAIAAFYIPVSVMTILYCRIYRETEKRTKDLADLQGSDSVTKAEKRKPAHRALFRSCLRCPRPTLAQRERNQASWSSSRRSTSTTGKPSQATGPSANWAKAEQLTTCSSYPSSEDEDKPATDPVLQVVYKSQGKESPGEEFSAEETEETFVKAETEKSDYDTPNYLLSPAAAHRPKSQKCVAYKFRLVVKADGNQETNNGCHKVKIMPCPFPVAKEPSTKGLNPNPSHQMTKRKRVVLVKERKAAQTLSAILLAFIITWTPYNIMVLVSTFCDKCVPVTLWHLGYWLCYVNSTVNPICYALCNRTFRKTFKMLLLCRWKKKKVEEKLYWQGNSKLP
CHRM4 agonist = agonists of human muscarinic M4 receptor (CHRM4) | P08173 | CHO-K1 hM4/Gqi5, Fluo-8 calcium fluorescence; vehicle 0%, full acetylcholine response 100% | activation, % at 3 µM | actives 0.14% (n = 360,000) | AID 624127;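 active = activation above the run mean over all test wells plus 3 SD, cut at about 32% in these data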;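 note: peak over basal fluorescence ratio per well then scaled between controls; 0% = DMSO wells and 100% = acetylcholine at EC100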
M4 antag = blocks acetylcholine activation of human M4 receptor | CHO-hM4 cells, ACh EC80, Fluo-8 calcium fluorescence | P08173 | inhibition, % at 3 µM | actives 0.73% (n = 360,000);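 active = inhibition above its plate's cutoff, the mean inhibition of sample wells plus 3 SD, cut at about 27% in these data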;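 note: 0% = acetylcholine EC80 with DMSO and 100% = DMSO without agonist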
M4 PAM = CHRM4 positive allosteric modulation; CHO-K1 hM4/Gqi5, Fluo-8 calcium fluorescence, ACh EC20; 0% = ACh EC20, 100% = maximal ACh; activation, % at 3 µM; actives 0.4% (n = 360,000); AID 624126;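 active = activation above its plate's cutoff, the mean activation of sample wells plus 3 SD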
CHRM5 antagonist = antagonists of human muscarinic M5 receptor (CHRM5); P08912; CHO-hM5 cells, Fluo-8 calcium fluorescence, ACh EC80; inhibition, % at 3 µM; actives 0.59% (n = 360,000); AID 624040;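 active = inhibition above a per-plate cutoff, the mean of that plate's test compounds plus 3 SD, cut at about 27% in these data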;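 note: 0% = acetylcholine EC80 with DMSO and 100% = DMSO without agonist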
CHRM5 PAM = positive allosteric modulators of human muscarinic M5 receptor | P08912 | CHO-K1 hM5, Fluo-8 calcium, ACh EC20 PAM; 0% = ACh EC20, 100% = ACh EC100 | actives 0.3% (n = 360,000) | AID 624038 | activation, % at 3 µM;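 active = activation above the run cutoff, the mean activation of all test compounds plus 3 SD, cut at about 18% in these data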
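Test system: CHO-K1 hM5 cells / Doses: single-point, 3 µM nominal / Times: Post-acetylcholine fluorescence recording 140 s / Technique: Fluo-8 calcium fluorescence / Measure: Max/basal fluorescence ratio as % of EC20–EC100 ACh window / Benchmarks: low control EC20 acetylcholine (0%), high control EC100 acetylcholine (100%) / Replicates: one well per compound, no replicates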
Numbers without * were called inactive.

How did CC1(C)CN=C(Nc2ccc(F)c(Cl)c2)S1 do in these assays?
M5 ag: 15; CHRM4 agonist: 35*; M4 antag: 4; M4 PAM: 9; CHRM5 antagonist: 3; CHRM5 PAM: -1

What do the screens show for `OC(c1ccccc1)(c1ccc(Cl)cc1)C1CN2CCC1CC2` (stereo unspecified)?
M5 ag: -18; CHRM4 agonist: 9; M4 antag: 44*; M4 PAM: -55; CHRM5 antagonist: 60*; CHRM5 PAM: -32

What do the screens show for `Cc1c(N=Cc2c(O)n(CCc3ccccc3)c(=O)[nH]c2=O)c(=O)n(-c2ccccc2)n1C`?
M5 ag: -6; CHRM4 agonist: 2; M4 antag: -3; M4 PAM: -7; CHRM5 antagonist: 4; CHRM5 PAM: -5

Results for CC(Cc1ccccc1Sc1ccc(O)cc1)N(C)C (stereo unspecified) ?
M5 ag: -5; CHRM4 agonist: 4; M4 antag: 42*; M4 PAM: -20; CHRM5 antagonist: 91*; CHRM5 PAM: -21

How did COc1cc(CN=Cc2c(O)n(C(C)(C)C)c(=O)[nH]c2=O)cc(OC)c1 do in these assays?
M5 ag: 2; CHRM4 agonist: 8; M4 antag: -6; M4 PAM: -9; CHRM5 antagonist: 10; CHRM5 PAM: -9

Results for CCC(c1nnnn1Cc1ccccc1)N1CCC(n2c(=O)[nH]c3ccccc32)CC1 (stereo unspecified) ?
M5 ag: 9; CHRM4 agonist: 23; M4 antag: 27*; M4 PAM: -12; CHRM5 antagonist: 14; CHRM5 PAM: -15

How did N#Cc1ccccc1Cn1cc(C(=O)c2cccs2)c2ccccc21 do in these assays?
M5 ag: -3; CHRM4 agonist: 0; M4 antag: -13; M4 PAM: -5; CHRM5 antagonist: 6; CHRM5 PAM: -17

How did O=[N+]([O-])c1cc(O)c(O)c([N+](=O)[O-])c1 do in these assays?
M5 ag: 0; CHRM4 agonist: 1; M4 antag: 5; M4 PAM: 0; CHRM5 antagonist: 8; CHRM5 PAM: -4

Results for CC(CC(C#N)(c1ccccc1)c1ccccc1)N(C)C (stereo unspecified) ?
M5 ag: -6; CHRM4 agonist: 1; M4 antag: 91*; M4 PAM: -17; CHRM5 antagonist: 99*; CHRM5 PAM: -23

Results for CC(C)COc1ccc(Cc2c(O)[nH]c(=S)[nH]c2=O)cc1 ?
M5 ag: 2; CHRM4 agonist: 0; M4 antag: -9; M4 PAM: 0; CHRM5 antagonist: 12; CHRM5 PAM: -1

What do the screens show for `CCOC(=O)C1(CCOc2ccccc2)CCN(Cc2cccc(O)c2)CC1`?
M5 ag: -7; CHRM4 agonist: 10; M4 antag: 5; M4 PAM: -15; CHRM5 antagonist: 33*; CHRM5 PAM: -18

How did CCC1(C)OC(c2ccccc2)=C/C(=C/C=C2C(=O)NC(=O)NC2=O)O1 (stereo unspecified) do in these assays?
M5 ag: 61*; CHRM4 agonist: 16; M4 antag: 10; M4 PAM: -10; CHRM5 antagonist: 5; CHRM5 PAM: -19

What do the screens show for `CC(C)c1cc(Br)c(NC(=O)Nc2cccnc2)c(Br)c1`?
M5 ag: -4; CHRM4 agonist: 0; M4 antag: -3; M4 PAM: 8; CHRM5 antagonist: 12; CHRM5 PAM: -7

Results for O=C(COc1ccc(Cl)cc1)N(c1ccccc1Cl)C1CN2CCC1CC2 (stereo unspecified) ?
M5 ag: -19; CHRM4 agonist: 6; M4 antag: 11; M4 PAM: -39; CHRM5 antagonist: 12; CHRM5 PAM: -32

What do the screens show for `NS(=O)(=O)OC(CCc1ccccc1)C(Cl)(Cl)Cl` (stereo unspecified)?
M5 ag: -2; CHRM4 agonist: 0; M4 antag: 4; M4 PAM: -1; CHRM5 antagonist: -13; CHRM5 PAM: 9

How did CN1C2CCC1CC(OC(=O)c1cccc(O)c1)C2 (stereo unspecified) do in these assays?
M5 ag: -6; CHRM4 agonist: 0; M4 antag: 7; M4 PAM: -10; CHRM5 antagonist: 20; CHRM5 PAM: -23

How did CCCCn1nnnc1C(CCc1ccccc1)N1CCC(n2c(=O)[nH]c3ccccc32)CC1 (stereo unspecified) do in these assays?
M5 ag: 6; CHRM4 agonist: 22; M4 antag: 3; M4 PAM: -5; CHRM5 antagonist: 3; CHRM5 PAM: -12

Results for Oc1ccc(CC2(N3CCCC3)CCCCC2)cc1 ?
M5 ag: -6; CHRM4 agonist: 0; M4 antag: 8; M4 PAM: -6; CHRM5 antagonist: 18; CHRM5 PAM: -6

What do the screens show for `O=c1[nH]c2ccccc2n1C1CCN(Cc2ccc(-c3nc4ccc(F)cc4nc3-c3ccccc3)cc2)CC1`?
M5 ag: 7; CHRM4 agonist: 3; M4 antag: 2; M4 PAM: -1; CHRM5 antagonist: 13; CHRM5 PAM: -13

What do the screens show for `Cc1nn(Cc2ccccc2Cl)c(Cl)c1C(=O)O`?
M5 ag: -5; CHRM4 agonist: 0; M4 antag: -14; M4 PAM: 6; CHRM5 antagonist: 10; CHRM5 PAM: -12

How did O=C(Cc1ccccc1)N1CCN(Cc2ccc(Cl)cc2)CC1 do in these assays?
M5 ag: 1; CHRM4 agonist: 2; M4 antag: -8; M4 PAM: 8; CHRM5 antagonist: -27; CHRM5 PAM: 22*

Results for O=c1[nH]c2ccccc2n1C1CCN(C(c2ccccc2)c2nnnn2-c2ccc3c(c2)OCCO3)CC1 (stereo unspecified) ?
M5 ag: 2; CHRM4 agonist: 21; M4 antag: 34*; M4 PAM: -6; CHRM5 antagonist: 15; CHRM5 PAM: -15

What do the screens show for `Oc1c(Cl)cccc1Cc1cc(Cl)cc(Cl)c1O`?
M5 ag: 4; CHRM4 agonist: 10; M4 antag: 10; M4 PAM: -3; CHRM5 antagonist: 30*; CHRM5 PAM: -24
